Assay results: ChEMBL document CHEMBL4373640, “Synthesis and antitumor activity of aza-brazilan derivatives containing imidazolium salt pharmacophores” (Medchemcomm, 2019)

How the values were obtained:
[1] = Induction of apoptosis in human SMMC-7221 cells assessed as viable cells at 8 uM after 48 hrs by AnnexinV-FITC/propidium iodide staining based FACSCalibur flow cytometry analysis (reference value: 89.8 %); type: functional; settings: SMMC-7221, 48 h, read-out: Activity
[2] = Cell cycle arrest in human SMMC-7221 cells assessed as accumulation at G2/M phase at 4 uM after 24 hrs by propidium iodide/RNase A staining based FACSCalibur flow cytometry analysis (reference value: 8.21 +/- 0.38 %); type: functional
[3] = Induction of apoptosis in human SMMC-7221 cells assessed as early apoptotic cells at 2 uM after 48 hrs by AnnexinV-FITC/propidium iodide staining based FACSCalibur flow cytometry analysis (reference value: 0.106 %); type: functional
A549 = assay: Cytotoxicity against human A549 cells assessed as reduction in cell viability after 48 hrs by MTS assay; type: functional, cell-based; settings: A549, 48 h
How it was run: (§1)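 Cells (5 × 10^3 per well) were plated 12 h before treatment, then exposed continuously to compound for 48 h. MTS was added, with 1–4 h incubation at 37 °C and OD read at 490 nm. IC50 is the concentration cutting OD by 50% versus untreated cells, taken from dose–response curves. Values are the mean of three independent determinations.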

[4] = Induction of apoptosis in human SMMC-7221 cells assessed as viable cells at 1 uM after 48 hrs by AnnexinV-FITC/propidium iodide staining based FACSCalibur flow cytometry analysis (reference value: 89.8 %); type: functional; settings: SMMC-7221, 48 h, read-out: Activity
[5] = Induction of apoptosis in human SMMC-7221 cells assessed as necrotic cells at 2 uM after 48 hrs by AnnexinV-FITC/propidium iodide staining based FACSCalibur flow cytometry analysis (reference value: 2.34 %); type: functional
[6] = Cell cycle arrest in human SMMC-7221 cells assessed as accumulation at G0/G1 phase at 2 uM after 24 hrs by propidium iodide/RNase A staining based FACSCalibur flow cytometry analysis (reference value: 72.17 +/- 1.0 %); type: functional
[7] = Cytotoxicity against human SMMC-7221 cells assessed as reduction in cell viability after 48 hrs by MTS assay; type: functional, cell-based; settings: SMMC-7221, 48 h; how it was run: as §1
[8] = Cell cycle arrest in human SMMC-7221 cells assessed as accumulation at S phase at 1 uM after 24 hrs by propidium iodide/RNase A staining based FACSCalibur flow cytometry analysis (reference value: 14.733 +/- 1.29 %); type: functional
[9] = Induction of apoptosis in human SMMC-7221 cells assessed as necrotic cells at 8 uM after 48 hrs by AnnexinV-FITC/propidium iodide staining based FACSCalibur flow cytometry analysis (reference value: 2.34 %); type: functional
[10] = Cell cycle arrest in human SMMC-7221 cells assessed as accumulation at sub-G1 phase at 4 uM after 24 hrs by propidium iodide/RNase A staining based FACSCalibur flow cytometry analysis (reference value: 4.03 +/- 0.47 %); type: functional
[11] = Induction of apoptosis in human SMMC-7221 cells assessed as early apoptotic cells at 0.5 uM after 48 hrs by AnnexinV-FITC/propidium iodide staining based FACSCalibur flow cytometry analysis (reference value: 0.106 %); type: functional
[12] = Cell cycle arrest in human SMMC-7221 cells assessed as accumulation at sub-G1 phase at 2 uM after 24 hrs by propidium iodide/RNase A staining based FACSCalibur flow cytometry analysis (reference value: 4.03 +/- 0.47 %); type: functional
L02 = assay: Cytotoxicity against human LO2 cells assessed as reduction in cell viability after 48 hrs by MTS assay; type: cell-based; settings: L02, 48 h; how it was run: as §1
[13] = Induction of apoptosis in human SMMC-7221 cells assessed as late apoptotic cells at 1 uM after 48 hrs by AnnexinV-FITC/propidium iodide staining based FACSCalibur flow cytometry analysis (reference value: 7.7 %); type: functional
[14] = Induction of apoptosis in human SMMC-7221 cells assessed as late apoptotic cells at 2 uM after 48 hrs by AnnexinV-FITC/propidium iodide staining based FACSCalibur flow cytometry analysis (reference value: 7.7 %); type: functional
[15] = Cell cycle arrest in human SMMC-7221 cells assessed as accumulation at S phase at 4 uM after 24 hrs by propidium iodide/RNase A staining based FACSCalibur flow cytometry analysis (reference value: 14.733 +/- 1.29 %); type: functional
[16] = Induction of apoptosis in human SMMC-7221 cells assessed as necrotic cells at 0.5 uM after 48 hrs by AnnexinV-FITC/propidium iodide staining based FACSCalibur flow cytometry analysis (reference value: 2.34 %); type: functional
[17] = Induction of apoptosis in human SMMC-7221 cells assessed as necrotic cells at 4 uM after 48 hrs by AnnexinV-FITC/propidium iodide staining based FACSCalibur flow cytometry analysis (reference value: 2.34 %); type: functional
BEAS-2B = assay: Cytotoxicity against human BEAS2B cells assessed as reduction in cell viability after 48 hrs by MTS assay; type: cell-based; how it was run: as §1
[18] = Induction of apoptosis in human SMMC-7221 cells assessed as late apoptotic cells at 0.5 uM after 48 hrs by AnnexinV-FITC/propidium iodide staining based FACSCalibur flow cytometry analysis (reference value: 7.7 %); type: functional
[19] = Cell cycle arrest in human SMMC-7221 cells assessed as accumulation at G0/G1 phase at 4 uM after 24 hrs by propidium iodide/RNase A staining based FACSCalibur flow cytometry analysis (reference value: 72.17 +/- 1.0 %); type: functional
[20] = Induction of apoptosis in human SMMC-7221 cells assessed as early apoptotic cells at 4 uM after 48 hrs by AnnexinV-FITC/propidium iodide staining based FACSCalibur flow cytometry analysis (reference value: 0.106 %); type: functional
[21] = Cell cycle arrest in human SMMC-7221 cells assessed as accumulation at G0/G1 phase at 1 uM after 24 hrs by propidium iodide/RNase A staining based FACSCalibur flow cytometry analysis (reference value: 72.17 +/- 1.0 %); type: functional
[22] = Induction of apoptosis in human SMMC-7221 cells assessed as viable cells at 0.5 uM after 48 hrs by AnnexinV-FITC/propidium iodide staining based FACSCalibur flow cytometry analysis (reference value: 89.8 %); type: functional; settings: SMMC-7221, 48 h, read-out: Activity
NCM460 = assay: Cytotoxicity against human NCM460 cells assessed as reduction in cell viability after 48 hrs by MTS assay; type: cell-based; settings: NCM460, 48 h; how it was run: as §1
[23] = Induction of apoptosis in human SMMC-7221 cells assessed as late apoptotic cells at 8 uM after 48 hrs by AnnexinV-FITC/propidium iodide staining based FACSCalibur flow cytometry analysis (reference value: 7.7 %); type: functional
[24] = Induction of apoptosis in human SMMC-7221 cells assessed as viable cells at 4 uM after 48 hrs by AnnexinV-FITC/propidium iodide staining based FACSCalibur flow cytometry analysis (reference value: 89.8 %); type: functional; settings: SMMC-7221, 48 h, read-out: Activity
MCF7 = assay: Cytotoxicity against human MCF7 cells assessed as reduction in cell viability after 48 hrs by MTS assay; type: functional, cell-based; settings: MCF7, 48 h; how it was run: as §1
[25] = Cell cycle arrest in human SMMC-7221 cells assessed as accumulation at sub-G1 phase at 1 uM after 24 hrs by propidium iodide/RNase A staining based FACSCalibur flow cytometry analysis (reference value: 4.03 +/- 0.47 %); type: functional

## COc1cccc2c1N(CCCn1c[n+](Cc3ccc(C)cc3)c3cc(C)c(C)cc31)C[C@@H]1Cc3ccc(Br)cc3[C@H]21.[Br-]
[1]
  viability at 8 µM: 5.16%
[2]
  Activity: 5.98%
[3]
  Activity: 0.216%
A549
  IC50: 1.3 µM
[4]
  viability at 1 µM: 79.2%
[5]
  Activity: 6.13%
[6]
  Activity: 80.22%
[7]
  IC50: 0.52 µM
[8]
  Activity: 10.18%
[9]
  Activity: 13.3%
[10]
  Activity: 18.65%
[11]
  Activity: 0.314%
[12]
  Activity: 1.21%
L02
  IC50: 2.1 µM
[13]
  Activity: 14.6%
[14]
  Activity: 16%
[15]
  Activity: 12.76%
[16]
  Activity: 6.79%
[17]
  Activity: 7.08%
BEAS-2B
  IC50: 2.09 µM
[18]
  Activity: 8.66%
[19]
  Activity: 62.54%
[20]
  Activity: 0.919%
[21]
  Activity: 80.32%
[22]
  viability at 0.5 µM: 84.2%
NCM460
  IC50: 1.97 µM
[23]
  Activity: 81.4%
[24]
  viability at 4 µM: 15.2%
MCF7
  IC50: 0.68 µM
[25]
  Activity: 1.32%
